In article PMC4361903 (Blood, 2010):
One block for each molecule: values may come before it. Where no end group is shown, it is not given here. [ ]: non-standard residue; d: D form. pY = N[C@@H](Cc1ccc(OP(=O)(O)O)cc1)C(=O)O

Legend:
Syk (platelet) = Syk (platelet) (UniProt P43405); assay: biotinylated peptide pull-down, Syk blot; conditions: reference: pY7 31-mer peptide; sites T9
Syk N-SH2 domain = Syk N-SH2 domain (Homo sapiens, UniProt P43405); assay: Surface plasmon resonance, binding of Syk N-SH2 to immobilised peptide; conditions: SPR, 25°C, pH 7.4, SH2 domain 0-80μM
Syk C-SH2 domain = Syk C-SH2 domain (Homo sapiens, UniProt P43405); assay: Surface plasmon resonance, binding of Syk C-SH2 to immobilised peptide; conditions: SPR, 25°C, pH 7.4, SH2 domain 0-80μM
[1] = target: tandem SH2 domains of Syk (Homo sapiens, UniProt P43405); assay: Surface plasmon resonance, binding of Syk tandem SH2 to immobilised peptide; conditions: SPR, 25°C, pH 7.4, SH2 domains 0-80μM
[2] = target: dually phosphorylated peptide based on the human FcRγ-chain ITAM, biotinylated (human) (UniProt P30273); assay: SPR
[3] = system: GPVI and FcRγ-chain with mutated C-terminal ITAM tyrosine; assay type: cell-based; conditions: 10 μg/ml collagen, 6 hrs, 37°C; three separate experiments
Procedure, shortened: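 DT40 chicken B-cells (RPMI, 10% FBS, 1% chicken serum, 50μM β-mercaptoethanol) electroporated (350V, 500μF) with 2μg/ml each of GPVI and Myc-tagged FcRγ construct, 20μg NFAT-luciferase reporter and 2μg pEF6-lacZ. Live cells counted by trypan blue 20 h post-transfection. Luciferase normalised to β-galactosidase (triplicate readings), expressed as % wild-type response. Surface expression checked by anti-Myc flow cytometry.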

GPVI = conditions: cross-linking of GPVI; ref [8],[9]; cited from earlier work
[4] = system: single C-terminal SH2 domain of Syk; assay: Tryptophan fluorescence titration, Syk C-terminal SH2; assay type: binding; conditions: same concentration range as tandem SH2 titration; pH 7.5
[5] = target: Syk tandem SH2 domains (GST fusion protein); assay: other fluorescence titration
CLEC-2 = conditions: cross-linking of CLEC-2; ref [4],[6]; cited from earlier work

Sequence of dually phosphorylated peptide based on the human FcRγ-chain ITAM, biotinylated (human) (P30273 54-82): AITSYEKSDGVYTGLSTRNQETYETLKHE

Molecule: CLEC-2 cytoplasmic tail, 1-31 (from UniProt Q9P126) pY7 pT9 31-mer peptide
binding against the reference (Syk (platelet)): same

Molecule: non-phosphorylated CLEC-2 peptide: corresponding nonphosphorylated 13 amino acid peptide (MQDEDGYITLNIK; also: biotin, end not given here)
detectable binding, N-SH2 (Syk N-SH2 domain): No detectable binding | detectable binding, C-SH2 (Syk C-SH2 domain): No detectable binding | detectable binding, tandem SH2 [1]: No detectable binding

Kd [2]: 19.7 µM
Molecule: Syk N-terminal SH2 domain (GST fusion protein) (domain or fragment)

Kd [2]: 0.02 µM
Molecule: Syk tandem SH2 domains (GST fusion protein) (domain or fragment)

Molecule: collagen
NFAT activation by collagen, C-terminal ITAM tyrosine mutant [3]: abolished | phosphorylation of FcRγ-chain ITAM tyrosines (GPVI): Src kinase-dependent phosphorylation of two conserved tyrosines

Kd [2]: 1.7 µM
Molecule: Syk C-terminal SH2 domain (GST fusion protein) (domain or fragment)

Molecule: tyrosine phosphorylated CLEC-2 peptide: phosphorylated peptide based on the first 13 amino acids of the CLEC-2 tail, which includes the conserved MQDEDGYxxL sequence (MQDEDG[pY]ITLNIK; also: biotin, end not given here)
binding to single C-terminal SH2 domain, tryptophan fluorescence [4]: unable to detect binding

Kd [5]: 5.7 µM
Molecule: MQDEDG[pY]ITLNIK (also: biotinylated, end not given here)

B1: podoplanin: transmembrane protein podoplanin (protein, UniProt Q86YL7 23-162, looked up)
Podoplanin: ASTGQPEDDTETTGLEGGVAMPGAEDDVVTPGTSEDRYKSGLTTLVATSVNSVTGIRIEDLPTSESTVHAQEQSPSATASNVATSHSTEKVDGDTQTTVEKDGLSTVTLVGIIVGVLLAIGFIGAIIVVVMRKMSGRYSP
platelet aggregation and secretion (CLEC-2): powerful platelet aggregation and secretion
